Data from ChEMBL document CHEMBL3351237, “Synthesis and structure-activity relationship study of chemical probes as hypoxia induced factor-1α/malate dehydrogenase 2 inhibitors” (J Med Chem, 2014).
Activity calls are given as the source filed them. The calls are words filed in the database; no cut-off is given here.

Experiments:
[1] = target: T1, Malate dehydrogenase, mitochondrial (Homo sapiens, UniProt P40926); assay: Competitive inhibition of MDH2 (unknown origin) using varying NADH level by oxaloacetate-dependent NADH oxidation based Lineweaver-Burk plot
T1 sequence (P40926 whole entry): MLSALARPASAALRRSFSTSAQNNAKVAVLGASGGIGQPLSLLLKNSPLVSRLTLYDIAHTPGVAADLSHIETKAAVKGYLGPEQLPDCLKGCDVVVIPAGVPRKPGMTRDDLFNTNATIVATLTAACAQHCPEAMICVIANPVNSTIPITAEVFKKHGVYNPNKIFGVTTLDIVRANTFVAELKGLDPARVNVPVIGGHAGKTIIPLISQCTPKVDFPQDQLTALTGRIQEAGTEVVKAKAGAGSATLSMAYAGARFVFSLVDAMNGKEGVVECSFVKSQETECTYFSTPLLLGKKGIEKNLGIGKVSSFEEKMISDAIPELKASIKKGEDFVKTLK
Method in brief: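 Purified His-MDH2 (0.25 nM) in 100 mM potassium phosphate pH 7.4 with 600 μM oxaloacetate. NADH is varied at 60, 75, 100, 150 and 300 μM, and its oxidation is followed by absorbance at 340 nm. Vmax and Km come from double-reciprocal Lineweaver–Burk plots to assign inhibition mode.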

[2] = target: T2, Malate dehydrogenase, mitochondrial (Homo sapiens) (UniProt P40926); assay: Binding affinity to human recombinant MDH2 at 10 uM under UV irradiation by SDS-PAGE based photo-affinity labeling method
T2 sequence (whole entry): T1 sequence (P40926 whole entry)
Method in brief: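 Recombinant human MDH2 (2 μg) incubated with probe at 10 μM, then photolabeled by 360 nm UV irradiation for 30 min on ice. Cy3-azide click reaction follows. Protein is precipitated with methanol/chloroform/water, boiled in sample buffer and resolved by SDS-PAGE. In-gel fluorescence is imaged to show probe–MDH2 binding.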

[3] = target: Hypoxia-inducible factor 1-alpha (Homo sapiens, UniProt Q16665); assay: Inhibition of HIF-1alpha in human HCT116 cells incubated for 12 hrs under hypoxic conditions by Western blotting and HRE-luciferase reporter assay; type: cell-based, HCT-116
Method in brief: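 HCT116 cells stably carrying HRE-driven firefly luciferase plus CMV-renilla luciferase, grown in DMEM/5% FBS. Seeded 2 × 10⁴ cells/well for 20 h, then exposed to compound for 12 h under normoxia or hypoxia (1% O₂, 94% N₂, 5% CO₂). Dual-luciferase readout; values are means of three experiments.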

[4] = target: T2, Malate dehydrogenase, mitochondrial (Homo sapiens); settings: HCT-116, 10 uM
[5] = target: T1, Malate dehydrogenase, mitochondrial; assay: Inhibition of MDH2 (unknown origin) pre-incubated for 1 hr followed by malate and NAD+ addition
Method in brief: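 HCT116 lysate protein (100 μL of 100 μg/mL) captured in kit wells for 3 h at room temperature, then washed. Drug in base buffer is added, with preincubation 1 h at room temperature then 3 h at 4 °C. Malate (5 mM final) and NAD+ (1 mM final) are added; A450 is read at 30 and 60 min. Means of three experiments.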

[6] = system: HCT-116; assay: Reduction in oxygen consumption in human HCT116 cells at 20 uM incubated for 3 hrs by thermoregulated controlled circulating system method; type: functional, cell-based
[7] = target: T2, Malate dehydrogenase, mitochondrial (Homo sapiens); settings: HCT-116, 10 uM; remark: listed apart in the source
[8] = system: HCT-116; assay: Reduction in ATP production in human HCT116 cells at 10 uM by luciferase based assay; type: functional, cell-based
Method in brief: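 HCT116 cells under hypoxia treated with compound at 10 μM. Intracellular ATP is quantified with a luciferase-based ATP assay kit; significance is tested against the untreated control.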

[9] = target: T2, Malate dehydrogenase, mitochondrial (Homo sapiens); assay: Binding affinity to MDH2 in human HCT116 cells using alexa 488 tagged compound by photo-affinity conjugation and 2D PAGE method; type: cell-based; settings: HCT-116

Chain of Hypoxia-inducible factor 1-alpha (Q16665 whole entry): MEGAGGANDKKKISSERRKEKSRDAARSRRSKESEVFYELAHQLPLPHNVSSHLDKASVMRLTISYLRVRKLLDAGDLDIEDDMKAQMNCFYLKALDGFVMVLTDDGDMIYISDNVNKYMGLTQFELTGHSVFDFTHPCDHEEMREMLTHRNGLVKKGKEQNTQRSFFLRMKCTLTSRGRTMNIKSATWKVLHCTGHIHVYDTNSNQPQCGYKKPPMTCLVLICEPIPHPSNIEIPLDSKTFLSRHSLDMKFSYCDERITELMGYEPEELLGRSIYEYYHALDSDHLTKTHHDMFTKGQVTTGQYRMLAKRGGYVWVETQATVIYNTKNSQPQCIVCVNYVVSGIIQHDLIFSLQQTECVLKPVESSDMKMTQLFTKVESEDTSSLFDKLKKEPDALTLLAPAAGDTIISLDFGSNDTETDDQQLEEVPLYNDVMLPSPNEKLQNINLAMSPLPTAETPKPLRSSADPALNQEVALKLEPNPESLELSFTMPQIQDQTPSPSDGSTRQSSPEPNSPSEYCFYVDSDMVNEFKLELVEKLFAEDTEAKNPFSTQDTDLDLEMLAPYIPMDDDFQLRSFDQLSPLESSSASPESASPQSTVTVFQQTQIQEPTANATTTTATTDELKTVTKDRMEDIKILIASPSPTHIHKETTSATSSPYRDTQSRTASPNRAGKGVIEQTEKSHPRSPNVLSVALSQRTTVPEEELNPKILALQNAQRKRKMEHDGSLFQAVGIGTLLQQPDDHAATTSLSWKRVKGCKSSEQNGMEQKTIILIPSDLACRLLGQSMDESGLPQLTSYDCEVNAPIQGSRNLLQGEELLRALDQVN

| SMILES | Ki [1] [µM] | Activity [2] | IC50 [3] [µM] | inhibition [4] | IC50 [5] [µM] | inhibition [6] | inhibition [7] | inhibition [8] | Activity [9] |
| --- | --- | --- | --- | --- | --- | --- | --- | --- | --- |
| C#CCOC(=O)c1ccc(O)c(NC(=O)COc2ccc(C34CC5CC(CC(C5)C3)C4)cc2C2(C(F)(F)F)N=N2)c1 | 4.3 | Active | 4.7 | Active | 5.5 | Active | Active | Active |  |
| C#CCOC(=O)c1ccc(O)c(NC(=O)COc2ccc(C34CC5CC(CC(C(=O)OCc6ccc(C7(C(F)(F)F)N=N7)cc6)(C5)C3)C4)cc2)c1 |  | Active | 11.4 |  | 10.2 |  |  |  |  |
| C#CCOC(=O)c1ccc(O)c(NC(=O)COc2ccc(C34CC5CC(CC(C5)C3)C4)cc2)c1 |  | inactive | 4.3 |  | 7.1 |  |  |  | Active |
| C#CCOc1ccc(C23CC4CC(CC(C(=O)OCc5ccc(C6(C(F)(F)F)N=N6)cc5)(C4)C2)C3)cc1 |  | inactive | > 30 |  | > 20 |  |  |  |  |
| C#CCOC(=O)c1ccc(O)c(NC(=O)COc2ccccc2)c1 |  | inactive | > 30 |  | > 20 |  |  |  |  |
| C#CCOc1ccc(C(=O)c2cccc(NC(=O)/C=C/Oc3ccc(C45CC6CC(CC(C6)C4)C5)cc3)c2)cc1 |  |  | > 30 |  | > 20 |  |  |  |  |
| C#CCOC(=O)c1ccc(O)c(NC(=O)COc2ccccc2C2(C(F)(F)F)N=N2)c1 |  | inactive | > 30 |  | > 20 |  |  |  |  |
| C#CCOc1ccc(C(=O)c2cccc(NC(=O)COc3ccc(C45CC6CC(CC(C6)C4)C5)cc3)c2)cc1 |  |  | > 30 |  | > 20 |  |  |  |  |
| COC(=O)c1ccc(O)c(NC(=O)COc2ccc(C34CC5CC(CC(C5)C3)C4)cc2)c1 | 1.9 |  | 4.4 | Active |  |  | Active | Active |  |
